Measurements as given in the M2OR odorant receptor database.

What was measured:
Conditions in all cases: stereoisomer not certain
OR52K2 (Homo sapiens) = OR52K2 (Homo sapiens) (UniProt Q8NGK3)
Method in brief: (§1)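 Values were gathered from published papers (main text and supplementary material), with extra details requested from the original authors when needed, and checked for typos and inconsistencies. Each receptor–molecule pair is called responsive (active) if the original authors judged the measured signal statistically different from baseline, and non-responsive (inactive) otherwise. Assay methods varied by source, often transient mammalian cell-line luciferase assays. Recorded details include cell line, G-protein, co-transfected protein and tags.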

OR52L1 (Homo sapiens) [1] = target: OR52L1 (Homo sapiens) (UniProt Q8NGH7)
Method in brief: as §1
Target sequence in this assay (Q8NGH7 as listed by the source): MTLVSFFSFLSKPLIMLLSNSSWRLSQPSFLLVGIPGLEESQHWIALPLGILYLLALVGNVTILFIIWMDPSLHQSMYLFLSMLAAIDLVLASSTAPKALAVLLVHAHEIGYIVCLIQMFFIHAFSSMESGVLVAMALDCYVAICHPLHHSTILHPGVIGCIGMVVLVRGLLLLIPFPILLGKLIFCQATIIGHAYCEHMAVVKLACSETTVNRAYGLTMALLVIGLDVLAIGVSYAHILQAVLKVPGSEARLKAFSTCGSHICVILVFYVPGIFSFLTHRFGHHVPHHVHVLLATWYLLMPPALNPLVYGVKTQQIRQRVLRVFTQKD

OR52M1 (Homo sapiens) = OR52M1 (Homo sapiens) (UniProt Q8NGK5)
OR52M1 (Homo sapiens), sequence (Q8NGK5 whole entry): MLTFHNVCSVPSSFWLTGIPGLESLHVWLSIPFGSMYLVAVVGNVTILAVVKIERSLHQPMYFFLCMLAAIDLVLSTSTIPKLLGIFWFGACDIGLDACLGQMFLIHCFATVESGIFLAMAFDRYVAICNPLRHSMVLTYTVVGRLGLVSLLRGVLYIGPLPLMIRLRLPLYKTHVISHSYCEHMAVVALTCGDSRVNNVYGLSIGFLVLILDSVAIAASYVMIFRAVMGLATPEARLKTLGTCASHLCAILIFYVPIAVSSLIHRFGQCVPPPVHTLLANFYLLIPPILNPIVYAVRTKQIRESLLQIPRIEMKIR
Method in brief: as §1

OR52N1 (Homo sapiens) = OR52N1 (Homo sapiens) (UniProt Q8NH53)
OR52N1 (Homo sapiens), sequence (Q8NH53 whole entry): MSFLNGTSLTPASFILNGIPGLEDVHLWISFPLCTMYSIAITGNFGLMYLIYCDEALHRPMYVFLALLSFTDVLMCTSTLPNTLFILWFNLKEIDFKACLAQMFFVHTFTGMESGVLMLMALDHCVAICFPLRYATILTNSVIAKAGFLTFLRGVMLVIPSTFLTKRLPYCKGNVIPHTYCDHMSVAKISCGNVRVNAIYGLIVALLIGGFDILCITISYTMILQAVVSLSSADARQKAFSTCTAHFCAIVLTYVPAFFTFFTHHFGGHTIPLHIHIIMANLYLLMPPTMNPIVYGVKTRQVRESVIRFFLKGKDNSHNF
Method in brief: as §1

OR52N2 (Homo sapiens) = OR52N2 (Homo sapiens) (UniProt Q8NGI0)
OR52N2 (Homo sapiens), sequence (Q8NGI0 whole entry): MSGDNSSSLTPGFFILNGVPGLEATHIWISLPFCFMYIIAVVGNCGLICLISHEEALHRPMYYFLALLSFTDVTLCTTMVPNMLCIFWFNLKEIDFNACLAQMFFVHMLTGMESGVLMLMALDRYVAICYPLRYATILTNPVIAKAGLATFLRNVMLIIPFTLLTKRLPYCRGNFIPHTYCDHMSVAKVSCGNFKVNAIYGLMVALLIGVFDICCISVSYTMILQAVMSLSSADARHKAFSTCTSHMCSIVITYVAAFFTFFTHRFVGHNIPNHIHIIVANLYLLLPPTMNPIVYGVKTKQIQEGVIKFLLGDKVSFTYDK
Method in brief: as §1

OR52N4 (Homo sapiens) = OR52N4 (Homo sapiens) (UniProt Q8NGI2)
OR52N4 (Homo sapiens), sequence (Q8NGI2 whole entry): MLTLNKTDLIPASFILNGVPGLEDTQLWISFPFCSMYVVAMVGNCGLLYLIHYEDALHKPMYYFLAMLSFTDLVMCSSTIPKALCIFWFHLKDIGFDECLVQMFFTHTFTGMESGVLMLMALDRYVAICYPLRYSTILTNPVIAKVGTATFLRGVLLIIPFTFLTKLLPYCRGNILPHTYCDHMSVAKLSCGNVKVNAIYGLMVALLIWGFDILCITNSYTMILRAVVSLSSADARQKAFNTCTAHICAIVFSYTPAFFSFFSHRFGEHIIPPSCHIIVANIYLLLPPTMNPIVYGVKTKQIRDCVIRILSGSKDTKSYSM
Method in brief: as §1

OR52N5 (Homo sapiens) = OR52N5 (Homo sapiens) (UniProt Q8NH56)
OR52N5 (Homo sapiens), sequence (Q8NH56 whole entry): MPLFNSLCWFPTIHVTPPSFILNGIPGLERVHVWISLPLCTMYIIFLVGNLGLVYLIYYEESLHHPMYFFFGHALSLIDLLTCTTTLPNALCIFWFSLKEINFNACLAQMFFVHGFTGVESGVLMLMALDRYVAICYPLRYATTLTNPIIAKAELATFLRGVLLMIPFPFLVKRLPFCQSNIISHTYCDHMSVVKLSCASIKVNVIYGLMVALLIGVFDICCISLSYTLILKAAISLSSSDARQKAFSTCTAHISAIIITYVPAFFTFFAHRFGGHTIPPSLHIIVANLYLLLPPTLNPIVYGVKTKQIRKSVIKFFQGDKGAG
Method in brief: as §1

OR52R1 (Homo sapiens) = OR52R1 (Homo sapiens) (UniProt Q8NGF1)
OR52R1 (Homo sapiens), sequence (Q8NGF1 whole entry): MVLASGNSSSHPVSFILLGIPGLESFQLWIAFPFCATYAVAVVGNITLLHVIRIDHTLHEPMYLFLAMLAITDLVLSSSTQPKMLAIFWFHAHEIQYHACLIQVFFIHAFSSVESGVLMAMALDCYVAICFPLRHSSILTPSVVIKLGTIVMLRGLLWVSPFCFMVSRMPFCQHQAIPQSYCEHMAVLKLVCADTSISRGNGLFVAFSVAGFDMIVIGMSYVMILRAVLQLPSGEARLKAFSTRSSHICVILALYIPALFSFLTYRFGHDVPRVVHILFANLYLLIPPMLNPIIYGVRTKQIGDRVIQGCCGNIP
Method in brief: as §1

OR52W1 (Homo sapiens) = OR52W1 (Homo sapiens) (UniProt Q6IF63)
OR52W1 (Homo sapiens), sequence (Q6IF63 whole entry): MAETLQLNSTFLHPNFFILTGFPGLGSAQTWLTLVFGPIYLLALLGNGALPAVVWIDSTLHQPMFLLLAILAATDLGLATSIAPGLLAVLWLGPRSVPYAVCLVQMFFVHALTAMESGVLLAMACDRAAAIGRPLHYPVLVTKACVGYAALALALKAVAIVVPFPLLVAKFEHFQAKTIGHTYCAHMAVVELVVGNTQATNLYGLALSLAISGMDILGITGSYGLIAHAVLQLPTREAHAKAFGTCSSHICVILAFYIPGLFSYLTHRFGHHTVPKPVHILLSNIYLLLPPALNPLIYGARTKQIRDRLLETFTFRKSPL
Method in brief: as §1

OR52L1 (Homo sapiens) [2] = target: OR52L1 (Homo sapiens) (UniProt Q8NGH7); remark: listed apart in the source
Method in brief: as §1
Target sequence in this assay (Q8NGH7 whole entry): as the sequence (Q8NGH7 as listed by the source) above, with C140R, C161R, K183T, W297R counted along it

Measured: odorant receptor agonist call

OR52K2 (Homo sapiens), sequence (Q8NGK3 whole entry): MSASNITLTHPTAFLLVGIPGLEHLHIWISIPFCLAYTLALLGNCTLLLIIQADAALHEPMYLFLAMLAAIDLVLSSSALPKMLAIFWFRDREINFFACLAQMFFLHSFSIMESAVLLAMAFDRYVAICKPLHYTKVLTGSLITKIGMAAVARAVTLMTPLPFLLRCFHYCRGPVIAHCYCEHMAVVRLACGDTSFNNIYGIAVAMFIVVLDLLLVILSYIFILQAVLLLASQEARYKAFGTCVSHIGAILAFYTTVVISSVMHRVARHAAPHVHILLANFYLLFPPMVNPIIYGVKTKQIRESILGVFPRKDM

Cc1c([N+](=O)[O-])c(C)c([N+](=O)[O-])c(C(C)(C)C)c1[N+](=O)[O-]
not listed: OR52L1 (Homo sapiens) [2]
inactive: all other assays above

C=CCOC(=O)Cc1ccccc1
not listed: OR52L1 (Homo sapiens) [1]
inactive: all other assays above
